IC50, Activity and Ka data for 13 compounds are collected here from ChEMBL document CHEMBL1821718, “Curcumin recognizes a unique binding site of tubulin” (J Med Chem, 2011).

Activity calls are given as the source filed them. The rule behind the calls is not given here.

Test [1] can be described thus: Inhibition of goat brain tubulin polymerization assessed as turbidity by UV spectrophotometry. On the set-up: species or system Capra hircus. The gist of the method: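 Goat brain tubulin in PEM buffer (50 mM PIPES pH 7, 1 mM EGTA, 0.5 mM MgCl2) with 1 mM GTP. Assembly initiated with 10% DMSO at 37 °C and turbidity followed at 360 nm. Half-maximal inhibition taken as the concentration reducing polymer mass by 50%; run in triplicate, at least two repetitions.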

Test [2] is filed under the species Capra hircus. The test can be described thus: Binding affinity to goat brain tubulin by isothermal titration calorimetry. For orientation: Isothermal titration calorimetry measures the heat released or taken up as one component is titrated into another.
In test [3] the test system is A549. The test is described as follows: Disruption of interphase microtubule network in human A549 cells after 24 hrs by confocal microscopy. The format is functional, cell-based. In outline:
(§1)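 A549 or HeLa cells at 10^6 cells/mL exposed to 0–2.5 μM compound for 24 h. PBS-washed, fixed in 2% paraformaldehyde, permeabilized 1 h (0.1% Na citrate, 0.1% Triton), blocked in 5% BSA. Stained with mouse anti-α-tubulin (1:200) then rhodamine anti-mouse IgG (1:150) plus DAPI 1 μg/mL. Interphase network imaged by confocal microscopy; n = 3.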

Test [4] is described as follows: Binding affinity to goat brain tubulin by spectrofluorimetry.
In test [5] the test system is HeLa. The test is described as follows: Disruption of interphase microtubule network in human HeLa cells after 24 hrs by confocal microscopy. The format is functional, cell-based. The gist of the method:
as §1

Test [6] has as its system HeLa. The test can be described thus: Induction of apoptosis in human HeLa cells assessed as abnormality in nuclear DNA at 5 uM by DAPI staining technique. The format is functional, cell-based.
Test [7] relates to HeLa. The test can be described thus: Perturbation of spindle microtubule and chromosomal organization in human HeLa cells at 2.5 uM after 24 hrs by immunofluorescence method. In kind it is functional, cell-based. The gist of the method:
(§2)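 Cells exposed to 0–2.5 μM compound for 24 h, fixed in 2% paraformaldehyde, permeabilized, blocked with 5% BSA. Spindles stained with anti-α-tubulin (1:200) and rhodamine secondary (1:150); chromosomes stained with DAPI (1 μg/mL). Bipolar spindle and metaphase-plate alignment scored by confocal microscopy; three experiments.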

Test [8] deals with HeLa. The test can be described thus: Antiproliferative activity against human HeLa cells assessed as loss of cell viability after 48 hrs by MTT assay. The format is functional, cell-based. The gist of the method:
(§3)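 Cells seeded at 1 × 10^4 per well in DMEM with 10% FBS, 1 mM L-glutamine and antibiotics at 37 °C, 5% CO2. Exposed to 0–50 μM compound for 48 h. MTT (2 mg/mL in PBS) added until purple precipitate formed; absorbance read at 570 nm against 650 nm reference. Mean ± SEM, n = 4; IC50 taken from concentration-response.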

The test system of test [9] is A549. The test can be described thus: Perturbation of spindle microtubule and chromosomal organization in human A549 cells at 2.5 uM after 24 hrs by immunofluorescence method. The format is functional, cell-based. In outline: as §2
Test [10] has as its system A549. The test can be described thus: Antiproliferative activity against human A549 cells assessed as loss of cell viability after 48 hrs by MTT assay. The format is functional, cell-based. The conditions noted are these: A549, 48 h. The gist of the method:
as §3
Background: Tetrazolium assays rely on reduction of a dye to a coloured formazan, in cell work by metabolically active cells.

Test [11] deals with HeLa. The test is described as follows: Disruption of human HeLa cell morphology at 2.5 to 5 uM after 24 hrs by phase contrast microscopy. The format is functional, cell-based. In outline:
(§4)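 A549 and HeLa cells grown in DMEM with 10% FBS at 37 °C, 5% CO2, exposed to 2.5 or 5 μM compound for 24 h. Morphology of control and treated cells recorded by inverted phase-contrast microscopy.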

Test [12] concerns A549. The test is described as follows: Induction of apoptosis in human A549 cells assessed as abnormality in nuclear DNA at 5 uM by DAPI staining technique. In kind it is functional, cell-based.
Test [13] has as its system HeLa. The test is described as follows: Induction of cell cycle arrest in human HeLa cells assessed as accumulation in G2/M phase at 5 uM after 24 hrs by flow cytometry. In kind it is functional, cell-based. Background: A flow cytometer gives signals particle by particle.
Test [14] has as its system A549. The test can be described thus: Disruption of interphase microtubule network in human A549 cells at 2.5 uM after 24 hrs by confocal microscopy. The format is functional, cell-based. The gist of the method: as §1
The subject of test [15] is HeLa. The test can be described thus: Cell cycle arrest in nocodazole pre-treated human HeLa cells at 5 uM assessed as accumulation in G2/M phase after 8 hrs by flow cytometry. In kind it is functional. The gist of the method:
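HeLa cells at 1 × 10^6 cells/mL held 20 h in nocodazole (2 μM in methods; 1.5 μM in text), washed, then given fresh medium with 5 μM compound for 8 h. Fixed in ice-cold methanol, treated 4 h at 37 °C with 1 mg/mL RNase A, stained with PI. G2/M fraction measured by FACS.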

Test [16] concerns A549. The test is described as follows: Induction of apoptosis in human A549 cells assessed as apoptotic cells at 5 uM after 48 hrs by FITC-conjugated annexin-V/PI assay. In kind it is functional. In outline: (§5)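 About 1 × 10^6 A549 or HeLa cells treated with 0–5 μM compound for 48 h. Stained 15 min at room temperature in the dark with FITC-annexin V (1 μg/mL) and PI (0.5 μg/mL) in Ca2+-enriched binding buffer. Annexin-V-positive fraction quantified by flow cytometry.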

The test system of test [17] is A549. The test can be described thus: Disruption of human A549 cell morphology at 2.5 to 5 uM after 24 hrs by phase contrast microscopy. In kind it is functional, cell-based. The gist of the method:
as §4

In test [18] the test system is HeLa. The test is described as follows: Induction of apoptosis in human HeLa cells assessed as apoptotic cells at 5 uM after 48 hrs by FITC-conjugated annexin-V/PI assay. The format is functional. The gist of the method: as §5
Test [19] concerns HeLa. The test can be described thus: Disruption of interphase microtubule network in human HeLa cells at 2.5 uM after 24 hrs by confocal microscopy. In kind it is functional, cell-based. In outline: as §1
Test [20] concerns MCF7. The test is described as follows: Cell cycle arrest in nocodazole pre-treated human MCF7 cells. The format is functional, cell-based.
Test [21] has as its system HeLa (Homo sapiens). The test can be described thus: Induction of cell cycle arrest in human HeLa cells assessed as accumulation in G2/M phase at 5 uM after 24 hrs by flow cytometry.

In the case of `COc1cc(/C=C/C(=O)CC(=O)/C=C/c2ccc(OC(C)=O)c(OC)c2)ccc1OC(C)=O`, in [1], the IC50 was 60 µM.
Regarding `COc1ccc(/C=C/C(=O)O)cc1OC`, the result in test [2] was inactive.
In the case of `COc1cc(/C=C/c2cc(/C=C/c3ccc(O)c(OC)c3)[nH]n2)ccc1O` [CURCUMIN PYRAZOLE], the IC50 in test [1] came to 23 µM.
The same measure, in the same setting: in the case of `COc1cc(/C=C/c2cc(/C=C/c3ccc(O)c(OC)c3)n(-c3cccc([N+](=O)[O-])c3)n2)ccc1O` it was 36 µM.
As for `O=C(O)/C=C/c1ccccc1`, the result in test [2] was inactive.
Turning to `COc1cc(/C=C/c2cc(/C=C/c3ccc(O)c(OC)c3)n(-c3ccc(F)cc3)n2)ccc1O`, the IC50 in test [1] is 34 µM.
In the case of `O=C(O)/C=C/c1ccc(O)cc1O`, the result in test [2] was inactive.
The same measure, in the same setting: the value for `O=C(O)/C=C/c1ccccc1O` was “inactive”.
For `COc1cc(C=C(C(=O)/C=C/c2ccc(O)c(OC)c2)C(=O)/C=C/c2ccc(O)c(OC)c2)ccc1O`, the Activity entry is “Dose-dependent effect” in test [3]; “Dose-dependent effect” in test [5]; 35% in test [15]; 45% in test [16]; 38% in [18]. Moreover, the Ka in test [4] was 2.5 ×10⁶ /M. The result in test [6], in [7], in test [9], in test [11], in test [12] and in [14] was Active. Besides, the outcome in [17] and in [19] was Active. Further, the IC50 turned out to be 6 µM in test [8], 7 µM in test [10] and 16 µM in [1]. Also, the outcome in [13] was inactive.
Turning to `O=C(O)/C=C/c1ccc(O)c(O)c1`, the result in test [2] was inactive.
`COc1ccc(-n2nc(/C=C/c3ccc(O)c(OC)c3)cc2/C=C/c2ccc(O)c(OC)c2)cc1`: the IC50 in [1] stood at 38 µM.
In test [4], `COc1cc(/C=C/C(=O)CC(=O)/C=C/c2ccc(O)c(OC)c2)ccc1O` [CURCUMIN] gave a Ka of 5.01 ×10⁵ /M. The result in [6], in test [7], in [9], in test [21], in test [11] and in [12] was inactive. The result in [13], in test [14], in [17] and in test [19] was inactive. In addition, the outcome in test [20] was Active. Besides, the results for the 50% inhibitory concentration (IC50) in test [10] and in [1] were 17 µM and 20 µM, respectively. Besides, the Activity is 18% in test [15], 16% in test [16] and 8% in test [18].
For `COc1cc(/C=C/c2cc(/C=C/c3ccc(O)c(OC)c3)on2)ccc1O`, the half-inhibitory concentration (IC50) in test [1] stood at 26 µM.

The term IC50 denotes the concentration that gives 50% inhibition.
